Activity calls are given as the source filed them. No cut-off for these calls is given here.
How the values were obtained:
[1] = biological target: T1, Polyunsaturated fatty acid 5-lipoxygenase (Rattus norvegicus, UniProt P12527); assay: Inhibitory activity against rat 5-lipoxygenase by using continuous oxygen consumption assay.
T1 sequence (P12527 whole entry): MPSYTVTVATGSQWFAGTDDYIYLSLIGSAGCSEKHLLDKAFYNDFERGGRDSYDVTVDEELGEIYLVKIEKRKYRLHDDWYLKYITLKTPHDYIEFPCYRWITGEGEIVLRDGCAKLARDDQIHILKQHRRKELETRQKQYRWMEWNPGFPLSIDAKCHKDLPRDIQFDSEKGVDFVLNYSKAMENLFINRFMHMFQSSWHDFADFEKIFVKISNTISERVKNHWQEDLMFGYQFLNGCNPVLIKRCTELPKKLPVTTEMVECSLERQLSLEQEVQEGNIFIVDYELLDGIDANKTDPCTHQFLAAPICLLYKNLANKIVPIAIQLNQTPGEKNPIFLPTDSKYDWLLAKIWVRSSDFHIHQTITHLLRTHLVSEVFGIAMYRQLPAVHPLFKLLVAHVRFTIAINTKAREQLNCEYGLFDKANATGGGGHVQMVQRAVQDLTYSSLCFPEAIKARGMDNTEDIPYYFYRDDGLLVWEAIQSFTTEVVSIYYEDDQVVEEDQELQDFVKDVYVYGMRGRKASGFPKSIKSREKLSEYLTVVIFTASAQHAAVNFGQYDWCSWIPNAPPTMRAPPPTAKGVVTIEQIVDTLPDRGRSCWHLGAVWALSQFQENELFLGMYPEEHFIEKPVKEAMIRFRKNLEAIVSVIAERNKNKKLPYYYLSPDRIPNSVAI
How it was run: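 Semipurified cytosolic 5-LO from rat basophilic leukemia (RBL-1) cells; continuous oxygen-electrode assay of oxygen consumption; IC50.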

[2] = biological target: T2, Polyunsaturated fatty acid 5-lipoxygenase (Mus musculus) (UniProt P48999); assay: Inhibition of leukotriene formation in A-23187-stimulated mouse whole blood using […] ex vivo, activity expressed as percent of control.; assay type: functional, tissue-based; parameters: scale not given: the % may be the effect or the level left
T2 sequence (whole entry): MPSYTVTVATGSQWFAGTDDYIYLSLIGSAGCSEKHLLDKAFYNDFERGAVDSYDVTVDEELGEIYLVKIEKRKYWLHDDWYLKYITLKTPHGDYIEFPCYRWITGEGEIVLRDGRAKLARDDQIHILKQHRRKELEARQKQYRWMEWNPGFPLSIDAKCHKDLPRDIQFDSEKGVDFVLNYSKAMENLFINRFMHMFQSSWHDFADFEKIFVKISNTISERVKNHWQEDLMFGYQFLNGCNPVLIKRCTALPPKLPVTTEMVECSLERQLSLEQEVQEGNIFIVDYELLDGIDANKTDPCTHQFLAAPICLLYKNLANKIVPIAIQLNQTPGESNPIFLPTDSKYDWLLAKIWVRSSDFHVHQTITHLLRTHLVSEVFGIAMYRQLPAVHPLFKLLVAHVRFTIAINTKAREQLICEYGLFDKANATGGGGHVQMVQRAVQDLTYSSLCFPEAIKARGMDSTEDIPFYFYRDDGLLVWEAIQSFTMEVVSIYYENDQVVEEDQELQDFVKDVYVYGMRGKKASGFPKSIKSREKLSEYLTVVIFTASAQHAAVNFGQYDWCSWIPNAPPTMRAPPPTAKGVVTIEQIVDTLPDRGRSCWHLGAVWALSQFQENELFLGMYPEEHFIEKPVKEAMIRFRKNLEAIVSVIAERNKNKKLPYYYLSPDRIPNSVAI

Mus musculus [3] = species on record: Mus musculus; assay: Compound was tested to inhibit Leukotriene formation in A-23187-stimulated mouse whole blood using […] ex vivo, activity expressed as percent of control; NS=No Stastistical Significance; assay type: functional, organism-based
Mus musculus [4] = species on record: Mus musculus; assay: Compound was tested to inhibit Leukotriene formation in A-23187-stimulated mouse whole blood using […] ex vivo; assay type: functional
Mus musculus [5] = assay: Maximum inhibition of LTB4 at dose 10 mg/kg in mouse; assay type: functional
Mus musculus [6] = assay: Percentage inhibition of LTB4 after 6 hr at dose 10 mg/kg in mouse; assay type: functional
Canis familiaris = assay: Compound was administered intravenously in dog to evaluate plasma clearance values; assay type: ADME, organism-based, Canis lupus familiaris; conditions: in vivo, iv
How it was run: (§1)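 IV infusion over 15 min via saphenous (monkey) or cephalic (dog) vein catheter, 1–1.4 mg/kg in 7.5% (w/v) aqueous (2-hydroxypropyl)-β-cyclodextrin; male cynomolgus monkeys and beagle dogs, N = 3. Chilled plasma analysed by HPLC. Noncompartmental parameters were estimated per animal and then averaged. CLp = dose/AUC, with AUC by linear/log-linear trapezoidal rule.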

[7] = Compound was administered intravenously in monkey to evaluate plasma clearance values; assay type: ADME, organism-based; conditions: simiiformes, in vivo, iv; how it was run: as §1
Mus musculus [8] = assay: Compound was administered intravenously in mouse to evaluate half life; ID= Iinsufficient data to calculate parameter.; assay type: ADME, organism-based; conditions: in vivo, iv
How it was run: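 Male CD-1 mice given 0.5 mg/kg IV by lateral tail vein over 5–10 s, in ethanol/propylene glycol 30:70 v/v; N = 3 per time point with terminal sampling under ether. Plasma HPLC, LOQ 0.05 μg/mL. Mean concentration per time point before noncompartmental analysis. Half-life from slope of log-concentration profile; CLp = dose/AUC.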

Mus musculus [9] = species on record: Mus musculus; assay: Percentage inhibition of LTB4 formation after 6 hr in mouse; assay type: functional
Mus musculus [10] = assay: Maximum inhibition of LTB4 formation at dose 15 mg/kg in mouse; assay type: functional
Mus musculus [11] = assay: Compound was tested to inhibit Leukotriene formation in mouse sensitized with 1BD8 cells after 7 hr of compound administration, activity expressed as percent of control; assay type: functional; parameters: concentration or dose not given beside the values
Mus musculus [12] = species on record: Mus musculus; assay: Inhibition of Leukotriene formation in mouse adoptive peritoneal anaphylaxis assay ex vivo; assay type: functional; conditions: Mus musculus
Mus musculus [13] = species on record: Mus musculus; assay: Glucuronidation rates in mouse liver microsomes; assay type: functional
How it was run: (§2)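 Liver microsomes (fresh male CD-1 mouse >10 weeks, or frozen human donor) at 0.25–1.0 mg/mL protein. Incubated with 2.5 mM substrate, 15 mM [14C]UDP-glucuronic acid, 10 mM MgCl2 and 2% BSA in 100 mM sodium phosphate pH 7.4, at 37 °C for 1–4 h. Stopped with 20% acetonitrile; glucuronide quantified by HPLC. Mean of duplicates.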

Mus musculus [14] = assay: Maximum inhibition of LTB4 at dose 2 mg/kg in mouse; assay type: functional
Mus musculus [15] = assay: Percentage inhibition of LTB4 after 6 hr at dose 2 mg/kg in mouse; assay type: functional
Homo sapiens [16] = species on record: Homo sapiens; assay: Glucuronidation rates in human liver microsomes; assay type: functional; how it was run: as §2
Mus musculus [17] = species on record: Mus musculus; assay: Glucuronidation rates in mouse liver microsomes; not detected; assay type: functional; how it was run: as §2
Homo sapiens [18] = species on record: Homo sapiens; assay: Compound was tested to inhibit Leukotriene formation in A-23187-stimulated human whole blood using LTB4 specific RIA in vitro; assay type: functional
How it was run: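 Human whole blood stimulated with A23187; LTB4 measured by specific radioimmunoassay. IC50 with 95% confidence limits from linear regression.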

Mus musculus [19] = assay: Maximum inhibition of LTB4 at dose 6 mg/kg in mouse; assay type: functional
Mus musculus [20] = assay: Percentage inhibition of LTB4 after 6 hr at dose 6 mg/kg in mouse; assay type: functional
[21] = Mus musculus, Blood, read-out: ED50

## NC(=O)N(O)C1CCn2c1cc1cc(Oc3ccccc3)ccc12 (configuration not stated)
[1]
  IC50: 520 nM
[2]
  Activity: -58%

## NC(=O)N(O)C1CCCc2cc(CCc3ccccc3)ccc21 (configuration not stated)
[1]
  IC50: 600 nM
Mus musculus [3]
  Activity: inactive

## NC(=O)N(O)C1CCc2cc(Oc3ccccc3)ccc21 (configuration not stated)
[1]
  IC50: 850 nM
[2]
  Activity: -88%
Mus musculus [4]; [21]
  ED50: 6.4 mg/kg
Mus musculus [5]
  Max inhibition: 88
Mus musculus [6]
  inhibition in vivo at 10 mg/kg: 57%

## NC(=O)N(O)C1CCCc2cc(OCc3ccccc3)ccc21 (stereo in doubt; 3a) [listing 1 of 2 here]
[2]
  Activity: -67%

## NC(=O)N(O)C1CCCc2c(OCc3ccccc3)cccc21 (configuration not stated)
[1]
  IC50: 910 nM
[2]
  Activity: -44%

## NC(=O)N(O)C1CCc2cc(OCc3ccccc3)ccc21 (stereo in doubt; (-)2a)
[1]
  IC50: 620 nM

## NC(=O)N(O)C1CCCc2cc(OCc3ccc4ccccc4c3)ccc21 (configuration not stated)
[1]
  IC50: 500 nM
Mus musculus [3]
  Activity: inactive

## NC(=O)N(O)C1COc2cc(OCc3ccccc3)ccc21 (single isomer, unassigned; (-))
Canis familiaris
  Clp: 10.9 mL/min
[7]
  Clp: 10.3 mL/min
Mus musculus [8]
  T1/2: Insufficient data

## NC(=O)N(O)C1CCn2c1cc1cc(Cl)ccc12 (configuration not stated)
[1]
  IC50: 1300 nM

## NC(=O)N(O)C1CCCc2cc(OCc3ccccc3)ccc21 (stereo in doubt; 3a) [listing 2 of 2 here]
[1]
  IC50: 1800 nM
Mus musculus [4]; [21]
  ED50: 9.9 mg/kg
Mus musculus [9]
  Inhibition: 67%
Mus musculus [10]
  Max inhibition: 61

## NC(=O)N(O)C1CCc2cc(OCc3ccccc3)ccc21 (stereo in doubt; 2a)
[1]
  IC50: 780 nM
Mus musculus [11]
  Activity: -31%
Mus musculus [4]; [21]
  ED50: 2.6 mg/kg
Mus musculus [12]
  ED50: 4 mg/kg

## CC(c1cc2ccccc2s1)N(O)C(N)=O (configuration not stated) [ZILEUTON]
Mus musculus [11]
  Activity: -10%
[2]
  Activity: -78%
Mus musculus [4]; [21]
  ED50: 1 mg/kg
Mus musculus [13]
  Rate of formation (nM (mg of protein)-1): 0.7
Mus musculus [14]
  Max inhibition: 70
Mus musculus [15]
  inhibition in vivo at 2 mg/kg: 40%
Homo sapiens [16]
  Rate of formation (nM (mg of protein)-1): 6.8
Mus musculus [12]
  ED50: 1 mg/kg

## NC(=O)N(O)C1CCCc2cc(OCc3ccccc3)ccc21 (single isomer, unassigned; (+)) [listing 1 of 2 here]
[2]
  Activity: 28%

## NC(=O)N(O)C1COc2cc(OCc3ccccc3)ccc21 (single isomer, unassigned; (+))
Mus musculus [17]
  Rate of formation: inactive
Homo sapiens [16]
  Rate of formation (nM (mg of protein)-1): 2.5

## NC(=O)N(O)C1CCCc2c1ccc1ccccc21 (configuration not stated)
[1]
  IC50: 5600 nM

## NC(=O)N(O)C1CCCc2cc(OCc3ccccc3)ccc21 (single isomer, unassigned; (-))
[1]
  IC50: 1300 nM

## NC(=O)N(O)C1COc2cc(OCc3ccccc3)ccc21 (stereo in doubt; 1a) [listing 1 of 2 here]
Homo sapiens [18]
  IC50: 4300 nM
Mus musculus [11]
  Activity: -55%
Mus musculus [4]
  ED50: 3.9 mg/kg
Mus musculus [19]
  Max inhibition: 91
Mus musculus [20]
  inhibition in vivo at 6 mg/kg: 87%
Mus musculus [12]
  ED50: 3.9 mg/kg

## NC(=O)N(O)C1CCCc2cc(OCc3ccccc3)ccc21 (single isomer, unassigned; (+)) [listing 2 of 2 here]
[1]
  IC50: 760 nM

## Cc1c2n(c3ccc(C(C)C)cc13)CCC2N(O)C(N)=O (configuration not stated)
[1]
  IC50: 1700 nM
Mus musculus [3]
  Activity: inactive

## COc1ccc2c(c1)CCCC2N(O)C(N)=O (configuration not stated)
[1]
  IC50: 48000 nM
Mus musculus [3]
  Activity: inactive

## NC(=O)N(O)C1COc2cc(OCc3ccccc3)ccc21 (stereo in doubt; 1a) [listing 2 of 2 here]
[2]
  Activity: -100%

From ChEMBL document CHEMBL1129750, “Bicyclic N-hydroxyurea inhibitors of 5-lipoxygenase: pharmacodynamic, pharmacokinetic, and in vitro metabolic studies characterizing N-hydroxy-N-(2,3-dihydro-6-(phenylmethoxy)-3-benzofuranyl)urea” (J Med Chem, 1996)
